Data reported in ChEMBL document CHEMBL1134286, “Novel erythromycin derivatives with aryl groups tethered to the C-6 position are potent protein synthesis inhibitors and active against multidrug-resistant respiratory pathogens” (J Med Chem, 2001).
Values after ≈ are worked out from the molar mass of the structure shown.

Assays:
Format in all cases: functional
Streptococcus pneumoniae [1] = assay: Minimum inhibitory concentration against Streptococcus pneumoniae 5649 efflux
Outline: (§1)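 MICs were determined by agar dilution following National Committee for Clinical Laboratory Standards recommendations. Values are in µg/mL.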

[2] = Minimum inhibitory concentration against Haemophilus influenzae DILL Amp-R; outline: as §1
[3] = Minimum inhibitory concentration against Streptococcus pyogenes 930MLSB; outline: as §1
Staphylococcus aureus [4] = assay: Minimum inhibitory concentration against Staphylococcus aureus ATCC 6538PEry-S; conditions: ATCC 6538P; outline: as §1
Staphylococcus aureus [5] = assay: Minimum inhibitory concentration against Staphylococcus aureus A 5177 MLSB-i; outline: as §1
Staphylococcus aureus [6] = assay: Minimum inhibitory concentration against Staphylococcus aureus A 5278 MLSB-c; outline: as §1
[7] = Minimum inhibitory concentration against Streptococcus pneumoniae 5737 MLSB; outline: as §1
Streptococcus pneumoniae [8] = assay: Minimum inhibitory concentration against Streptococcus pneumoniae ATCC 6303 Ery-S; outline: as §1
[9] = Minimum inhibitory concentration against Streptococcus pyogenes PIU2548 efflux; outline: as §1
[10] = Minimum inhibitory concentration against Streptococcus pyogenes EES 61 Ery-S; outline: as §1

Row | Compound | MIC (Streptococcus pneumoniae [1]) | MIC [2] | MIC [3] | MIC (Staphylococcus aureus [4]) | MIC (Staphylococcus aureus [5]) | MIC (Staphylococcus aureus [6]) | MIC [7] | MIC (Streptococcus pneumoniae [8]) | MIC [9] | MIC [10]
1 | CC[C@H]1OC(=O)[C@H](C)C(=O)[C@H](C)[C@@H](O[C@@H]2O[C@H](C)C[C@H](N(C)C)[C@H]2O)[C@](C)(OC/C=C/c2cccc3ccccc23)C[C@@H](C)C(=O)[C@H](C)[C@H]2NC(=O)O[C@@]21C | 0.25 µg/mL (≈ 0.327 µM) | 4 µg/mL (≈ 5.23 µM) | 16 µg/mL (≈ 20.9 µM) | 0.1 µg/mL (≈ 0.131 µM) | 0.1 µg/mL (≈ 0.131 µM) | 50 µg/mL (≈ 65.4 µM) | 8 µg/mL (≈ 10.5 µM) | 0.015 µg/mL (≈ 0.0196 µM) | 0.25 µg/mL (≈ 0.327 µM) | 0.015 µg/mL (≈ 0.0196 µM)
2 | CC[C@H]1OC(=O)[C@H](C)C(=O)[C@H](C)[C@@H](O[C@@H]2O[C@H](C)C[C@H](N(C)C)[C@H]2O)[C@](C)(OC/C=C/c2cnc3ccccc3c2)C[C@@H](C)C(=O)[C@H](C)[C@H]2N(C)C(=O)O[C@]12C | 0.25 µg/mL (≈ 0.321 µM) | 4 µg/mL (≈ 5.13 µM) | 4 µg/mL (≈ 5.13 µM) | 0.1 µg/mL (≈ 0.128 µM) | 0.1 µg/mL (≈ 0.128 µM) | > 100 µg/mL | 1 µg/mL (≈ 1.28 µM) | 0.03 µg/mL (≈ 0.0385 µM) | 0.25 µg/mL (≈ 0.321 µM) | 0.015 µg/mL (≈ 0.0192 µM)
3 | CC[C@H]1OC(=O)[C@H](C)C(=O)[C@H](C)[C@@H](O[C@@H]2O[C@H](C)C[C@H](N(C)C)[C@H]2O)[C@](C)(OCCNCc2cnc3ccccc3c2)C[C@@H](C)C(=O)[C@H](C)[C@H]2NC(=O)O[C@@]21C | 2 µg/mL (≈ 2.55 µM) | 2 µg/mL (≈ 2.55 µM) | 16 µg/mL (≈ 20.4 µM) | 0.1 µg/mL (≈ 0.128 µM) | 0.1 µg/mL (≈ 0.128 µM) | > 100 µg/mL | 4 µg/mL (≈ 5.11 µM) | 0.03 µg/mL (≈ 0.0383 µM) | 2 µg/mL (≈ 2.55 µM) | 0.03 µg/mL (≈ 0.0383 µM)
4 | CC[C@H]1OC(=O)[C@H](C)C(=O)[C@H](C)[C@@H](O[C@@H]2O[C@H](C)C[C@H](N(C)C)[C@H]2O)[C@](C)(OC/C=C/c2cccc3cnccc23)C[C@@H](C)C(=O)[C@H](C)[C@H]2NC(=O)O[C@@]21C | 0.25 µg/mL (≈ 0.326 µM) | 4 µg/mL (≈ 5.22 µM) | 32 µg/mL (≈ 41.8 µM) | 0.1 µg/mL (≈ 0.131 µM) | 0.1 µg/mL (≈ 0.131 µM) | > 100 µg/mL | 8 µg/mL (≈ 10.4 µM) | 0.008 µg/mL (≈ 0.0104 µM) | 0.25 µg/mL (≈ 0.326 µM) | 0.008 µg/mL (≈ 0.0104 µM)
5 | C=CCO[C@]1(C)C[C@@H](C)C(=O)[C@H](C)[C@H]2N(C)C(=O)O[C@]2(C)[C@@H](CC)OC(=O)[C@H](C)C(=O)[C@H](C)[C@H]1O[C@@H]1O[C@H](C)C[C@H](N(C)C)[C@H]1O | 0.5 µg/mL (≈ 0.766 µM) | > 128 µg/mL | > 128 µg/mL | 6.2 µg/mL (≈ 9.5 µM) | 6.2 µg/mL (≈ 9.5 µM) | > 100 µg/mL | > 128 µg/mL | 0.5 µg/mL (≈ 0.766 µM) | 2 µg/mL (≈ 3.06 µM) | 0.5 µg/mL (≈ 0.766 µM)
6 | CC[C@H]1OC(=O)[C@H](C)C(=O)[C@H](C)[C@@H](O[C@@H]2O[C@H](C)C[C@H](N(C)C)[C@H]2O)[C@](C)(OCCNCc2ccnc3ccccc23)C[C@@H](C)C(=O)[C@H](C)[C@@H](O)[C@]1(C)O | 0.5 µg/mL (≈ 0.66 µM) | 32 µg/mL (≈ 42.2 µM) | > 128 µg/mL | 3.1 µg/mL (≈ 4.09 µM) | 3.1 µg/mL (≈ 4.09 µM) | > 100 µg/mL | > 128 µg/mL | 0.25 µg/mL (≈ 0.33 µM) | 4 µg/mL (≈ 5.28 µM) | 0.25 µg/mL (≈ 0.33 µM)
7 | CC[C@H]1OC(=O)[C@H](C)[C@@H](O[C@H]2C[C@@](C)(OC)[C@@H](O)[C@H](C)O2)[C@H](C)[C@@H](O[C@@H]2O[C@H](C)C[C@H](N(C)C)[C@H]2O)[C@](C)(OC/C=C/c2cnc3ccccc3c2)C[C@@H](C)C(=O)[C@H](C)[C@H]2NC(=O)O[C@@]21C | 1 µg/mL (≈ 1.08 µM) | 2 µg/mL (≈ 2.16 µM) | 8 µg/mL (≈ 8.64 µM) | 0.2 µg/mL (≈ 0.216 µM) | 3.1 µg/mL (≈ 3.35 µM) | > 100 µg/mL | 8 µg/mL (≈ 8.64 µM) | 0.03 µg/mL (≈ 0.0324 µM) | 1 µg/mL (≈ 1.08 µM) | 0.03 µg/mL (≈ 0.0324 µM)
8 | CC[C@H]1OC(=O)[C@H](C)C(=O)[C@H](C)[C@@H](O[C@@H]2O[C@H](C)C[C@H](N(C)C)[C@H]2O)[C@](C)(OC/C=C/c2ccnc3ccccc23)C[C@@H](C)C(=O)[C@H](C)[C@H]2NC(=O)O[C@@]21C | 1 µg/mL (≈ 1.31 µM) | 4 µg/mL (≈ 5.22 µM) | 64 µg/mL (≈ 83.6 µM) | 0.2 µg/mL (≈ 0.261 µM) | 0.2 µg/mL (≈ 0.261 µM) | > 100 µg/mL | 128 µg/mL (≈ 167 µM) | 0.03 µg/mL (≈ 0.0392 µM) | 2 µg/mL (≈ 2.61 µM) | 0.03 µg/mL (≈ 0.0392 µM)
9 | CC[C@H]1OC(=O)[C@H](C)C(=O)[C@H](C)[C@@H](O[C@@H]2O[C@H](C)C[C@H](N(C)C)[C@H]2O)[C@](C)(OC/C=C/c2cccnc2)C[C@@H](C)C(=O)[C@H](C)[C@H]2NC(=O)O[C@@]21C | 0.5 µg/mL (≈ 0.698 µM) | 8 µg/mL (≈ 11.2 µM) | > 128 µg/mL | 0.1 µg/mL (≈ 0.14 µM) | 0.1 µg/mL (≈ 0.14 µM) | > 100 µg/mL | > 128 µg/mL | 0.03 µg/mL (≈ 0.0419 µM) | 0.5 µg/mL (≈ 0.698 µM) | 0.03 µg/mL (≈ 0.0419 µM)
10 | CC[C@H]1OC(=O)[C@H](C)C(=O)[C@H](C)[C@@H](O[C@@H]2O[C@H](C)C[C@H](N(C)C)[C@H]2O)[C@](C)(OC/C=C/c2cnc3ncccc3c2)C[C@@H](C)C(=O)[C@H](C)[C@H]2NC(=O)O[C@@]21C | 2 µg/mL (≈ 2.61 µM) | 2 µg/mL (≈ 2.61 µM) | 0.5 µg/mL (≈ 0.652 µM) | 0.05 µg/mL (≈ 0.0652 µM) | 0.05 µg/mL (≈ 0.0652 µM) | > 100 µg/mL | 0.5 µg/mL (≈ 0.652 µM) | 0.03 µg/mL (≈ 0.0391 µM) | 2 µg/mL (≈ 2.61 µM) | 0.03 µg/mL (≈ 0.0391 µM)
